The record followed here is ChEMBL document CHEMBL4145607, “Tamarixetin Exhibits Anti-inflammatory Activity and Prevents Bacterial Sepsis by Increasing IL-10 Production” (J Nat Prod, 2018).

Test [1] has as its system BMDC. The test can be described thus: Inhibition of Escherichia coli DH5alpha infection-induced immune response in C57BL/6 mouse BMDC assessed as reduction in IL-12p70 secretion at 25 uM pretreated for 30 mins followed by Escherichia coli DH5alpha infection for 6 hrs by ELISA. In kind it is functional, cell-based. In outline:
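C57BL/6 BMDCs received 25 μM compound and E. coli DH5α, 3 × 10^6 CFU·mL−1. Schedules were: compound 30 min before a 6 h infection; co-addition for 6 h; or compound for 30, 60, 90 or 120 min plus 6 h infection. Supernatant TNF-α, IL-6, IL-10 and IL-12p70 were measured by ELISA. At least three experiments in triplicate.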

Test [2] concerns BMDC. The test can be described thus: Inhibition of LPS-induced immune response in C57BL/6 mouse BMDC assessed as reduction in IL-12p70 secretion up to 25 uM pretreated for 30 mins followed by LPS-challenge measured after 6 hrs by ELISA. In kind it is functional, cell-based. In outline: (§1)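 Mouse BMDCs (female C57BL/6 bone marrow, GM-CSF-derived, ≥90% CD11c+ on day 7) pretreated 30 min with graded compound concentrations, then stimulated with LPS 50 ng/mL for 6 h. Supernatant TNF-α, IL-6, IL-10 and IL-12p70 quantified by sandwich ELISA. Mean ± SEM vs LPS-only cells; experiments repeated at least three times.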
In general terms: ELISA stands for enzyme-linked immunosorbent assay.

Test [3] deals with BMDC. As to the kind of experiment: Inhibition of Escherichia coli K1 infection-induced immune response in C57BL/6 mouse BMDC assessed as reduction in IL-6 secretion at 25 uM pretreated for 60 to 120 mins followed by Escherichia coli K1 infection for 6 hrs by ELISA. In kind it is functional, cell-based. In outline:
(§2)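 BMDCs from C57BL/6 mice were given 25 μM compound and E. coli K1, […]. Timing was: compound 30 min before a 6 h infection; cotreatment for 6 h; or compound for 30–120 min with 6 h infection. Supernatant cytokines (TNF-α, IL-6, IL-10, IL-12p70) were measured by ELISA. At least three experiments in triplicate.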

Test [4] addresses T1, Toll-like receptor 4 (Mus musculus) (UniProt Q9QUK6).
T1 sequence (whole entry): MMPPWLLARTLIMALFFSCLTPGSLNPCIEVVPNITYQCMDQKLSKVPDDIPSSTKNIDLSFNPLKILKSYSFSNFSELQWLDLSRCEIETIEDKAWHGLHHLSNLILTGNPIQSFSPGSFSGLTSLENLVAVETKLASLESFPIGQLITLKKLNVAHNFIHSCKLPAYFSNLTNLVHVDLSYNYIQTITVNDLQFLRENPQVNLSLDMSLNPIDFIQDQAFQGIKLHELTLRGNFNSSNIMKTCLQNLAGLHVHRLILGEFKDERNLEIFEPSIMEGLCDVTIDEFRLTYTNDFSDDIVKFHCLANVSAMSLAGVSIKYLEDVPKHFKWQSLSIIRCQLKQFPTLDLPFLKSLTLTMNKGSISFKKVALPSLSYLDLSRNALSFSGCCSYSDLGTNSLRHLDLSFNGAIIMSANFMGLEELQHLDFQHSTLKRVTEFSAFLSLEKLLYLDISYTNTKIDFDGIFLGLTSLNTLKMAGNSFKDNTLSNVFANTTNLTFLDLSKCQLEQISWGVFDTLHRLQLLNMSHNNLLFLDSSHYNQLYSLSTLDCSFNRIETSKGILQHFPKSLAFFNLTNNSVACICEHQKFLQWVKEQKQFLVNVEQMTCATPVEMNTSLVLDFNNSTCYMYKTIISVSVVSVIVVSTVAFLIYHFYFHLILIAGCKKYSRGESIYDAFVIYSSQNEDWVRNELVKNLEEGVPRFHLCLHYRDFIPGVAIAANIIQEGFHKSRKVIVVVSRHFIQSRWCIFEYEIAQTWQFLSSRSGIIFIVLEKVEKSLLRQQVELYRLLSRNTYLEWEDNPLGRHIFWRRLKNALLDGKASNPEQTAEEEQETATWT
The test can be described thus: Inhibition of LPS-induced TLR4 activation in C57BL/6 mouse BMDC assessed as reduction in JNK1 phosphorylation at 25 uM pretreated for 30 mins followed by LPS-challenge measured after 15 to 90 mins by Western blot analysis. In kind it is cell-based. In outline: (§3)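 BMDCs were pretreated 30 min with 25 μM compound, then stimulated with LPS 50 ng·mL−1 for the indicated times. Lysates (25 μg protein) were run on 10% SDS-PAGE and immunoblotted for phospho/total ERK, JNK, p38 and Akt, plus COX-2, IκBα and α-tubulin, with ECL detection. Representative of three experiments.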

Test [5] addresses T1, Toll-like receptor 4 (Mus musculus). The test can be described thus: Inhibition of LPS-induced TLR4 activation in C57BL/6 mouse BMDC assessed as reduction in Akt phosphorylation at 25 uM pretreated for 30 mins followed by LPS-challenge measured after 15 to 90 mins by Western blot analysis. It counts as cell-based. In outline:
as §3
(Immunoblotting shows a protein as a band on a membrane.)

The test system of test [6] is BMDC. The test can be described thus: Inhibition of LPS-induced immune response in C57BL/6 mouse BMDC assessed as increase in IL10 secretion up to 25 uM pretreated for 30 mins followed by LPS-challenge measured after 6 hrs by ELISA. It counts as functional, cell-based. In outline:
as §1

Test [7] deals with Mus musculus. As to the kind of experiment: Antiinflammatory activity in Balb/c mouse model of LPS-induced endotoxemia assessed as reduction in serum AST level at 1 mg/kg, ip pretreated for 1 hr followed by LPS-challenge measured after 12 hrs by ELISA. In kind it is functional, organism-based. In a few lines: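 In BALB/c mice, 1 mg·kg−1 i.p. was given 1 h before LPS 10 mg·kg−1 i.p. After 12 h, serum AST, ALT and BUN were measured by ELISA. Means ± SEM.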

The subject of test [8] is BMDC. The test can be described thus: Inhibition of LPS-induced immune response in C57BL/6 mouse BMDC assessed as reduction in TNFalpha secretion up to 25 uM pretreated for 30 mins followed by LPS-challenge measured after 6 hrs by ELISA. It counts as functional, cell-based. In outline:
as §1

Test [9] concerns BMDC. The test can be described thus: Inhibition of Escherichia coli K1 infection-induced immune response in C57BL/6 mouse BMDC assessed as reduction in TNFalpha secretion at 25 uM pretreated for 60 to 120 mins followed by Escherichia coli K1 infection for 6 hrs by ELISA. In kind it is functional, cell-based. In a few lines: as §2
Test [10] concerns Mus musculus. The test can be described thus: Antiinflammatory activity in Balb/c mouse model of LPS-induced endotoxemia assessed as reduction in infiltration of immune cells at 1 mg/kg, ip pretreated for 1 hr followed by LPS-challenge measured after 12 hrs by hematoxylin and eosin staining based microscopic analysis. In kind it is functional, organism-based. In a few lines: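 Dosing was 1 mg·kg−1 i.p. 1 h before LPS 10 mg·kg−1 i.p. in BALB/c mice. At 12 h lungs were perfused and formalin-fixed, then paraffin-embedded. 5 μm sections were H&E-stained and imaged by microscope. Representative of three independent experiments.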

Test [11] deals with Mus musculus. As to the kind of experiment: Antiseptic activity in Balb/c mouse model of Escherichia coli K1 infection-induced sepsis assessed as reduction in bacterial count in liver at 1 mg/kg, ip pretreated for 1 hr followed by Escherichia coli K1 infection measured after 12 hrs. It counts as functional, organism-based. In outline:
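Pretreatment was 1 mg·kg−1 i.p. 1 h before i.p. E. coli K1 (1 × 10^6 CFU per mouse) in BALB/c mice. At 12 h, lungs, liver and kidneys were homogenized in PBS and diluted 1:1000. 10 μL was plated on LB agar, incubated 24 h at 37 °C, and colonies counted.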

The source made the active and inactive calls. The calls are words filed in the database; no cut-off is given here.

For the compound `COc1ccc(-c2oc3cc(O)cc(O)c3c(=O)c2O)cc1O` [TAMARIXETIN], the inhibition result in [1], in [2], in [4], in [5], in [6] and in test [8] was “Active” each time. For the same compound, the inhibition entry in test [3] and in test [9] was “inactive” in each case. The outcome in test [7], in [10] and in test [11] was Active.
